Assay [1] concerns the target Telomerase reverse transcriptase (Homo sapiens, UniProt O14746). Briefly: Inhibition of telomerase in human SW1116 cells after 24 hrs by TRAP-PCR-ELISA assay. It counts as cell-based, SW 1116. The method, boiled down:
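Cells kept in DMEM with 10% FBS, streptomycin and penicillin at 37 °C, 5% CO2. Lysed in RIPA on ice for 30 min, supernatant cleared at 12,000g. Extract used in a TRAP kit, 35 PCR cycles, ELISA read at 490 nm. Mean ± SD.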
(In general: ELISA stands for enzyme-linked immunosorbent assay.)

In a further assay the test system is BGC-823. Briefly: Antiproliferative activity against human BGC823 cells after 48 hrs by MTT assay. It counts as functional, cell-based. The conditions noted are these: BGC-823, 48 h. The method, boiled down: (§1)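 1×10^4 cells/well seeded and held 24 h at 37 °C, 5% CO2. Viability read after 48 h by MTT (4 h, 37 °C), DMSO solubilization, A570. Three independent experiments, mean ± SD.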
(Tetrazolium assays rely on reduction of a dye to a coloured formazan, in cell work by metabolically active cells.)

For the next assay, the system named is HeLa. Briefly: Antiproliferative activity against human HeLa cells after 48 hrs by MTT assay. It counts as functional, cell-based. The method, boiled down:
as §1

In a further assay the test system is HepG2. As to the kind of experiment: Antiproliferative activity against human HepG2 cells after 48 hrs by MTT assay. Conditions: HepG2, 48 h. It counts as functional, cell-based. The method, boiled down:
as §1

A short description of assay [2]: Antiproliferative activity against human SW1116 cells after 48 hrs by MTT assay. It counts as functional, cell-based. The conditions noted are these: SW 1116, 48 h. The method, boiled down:
as §1

Telomerase reverse transcriptase, sequence (O14746 whole entry): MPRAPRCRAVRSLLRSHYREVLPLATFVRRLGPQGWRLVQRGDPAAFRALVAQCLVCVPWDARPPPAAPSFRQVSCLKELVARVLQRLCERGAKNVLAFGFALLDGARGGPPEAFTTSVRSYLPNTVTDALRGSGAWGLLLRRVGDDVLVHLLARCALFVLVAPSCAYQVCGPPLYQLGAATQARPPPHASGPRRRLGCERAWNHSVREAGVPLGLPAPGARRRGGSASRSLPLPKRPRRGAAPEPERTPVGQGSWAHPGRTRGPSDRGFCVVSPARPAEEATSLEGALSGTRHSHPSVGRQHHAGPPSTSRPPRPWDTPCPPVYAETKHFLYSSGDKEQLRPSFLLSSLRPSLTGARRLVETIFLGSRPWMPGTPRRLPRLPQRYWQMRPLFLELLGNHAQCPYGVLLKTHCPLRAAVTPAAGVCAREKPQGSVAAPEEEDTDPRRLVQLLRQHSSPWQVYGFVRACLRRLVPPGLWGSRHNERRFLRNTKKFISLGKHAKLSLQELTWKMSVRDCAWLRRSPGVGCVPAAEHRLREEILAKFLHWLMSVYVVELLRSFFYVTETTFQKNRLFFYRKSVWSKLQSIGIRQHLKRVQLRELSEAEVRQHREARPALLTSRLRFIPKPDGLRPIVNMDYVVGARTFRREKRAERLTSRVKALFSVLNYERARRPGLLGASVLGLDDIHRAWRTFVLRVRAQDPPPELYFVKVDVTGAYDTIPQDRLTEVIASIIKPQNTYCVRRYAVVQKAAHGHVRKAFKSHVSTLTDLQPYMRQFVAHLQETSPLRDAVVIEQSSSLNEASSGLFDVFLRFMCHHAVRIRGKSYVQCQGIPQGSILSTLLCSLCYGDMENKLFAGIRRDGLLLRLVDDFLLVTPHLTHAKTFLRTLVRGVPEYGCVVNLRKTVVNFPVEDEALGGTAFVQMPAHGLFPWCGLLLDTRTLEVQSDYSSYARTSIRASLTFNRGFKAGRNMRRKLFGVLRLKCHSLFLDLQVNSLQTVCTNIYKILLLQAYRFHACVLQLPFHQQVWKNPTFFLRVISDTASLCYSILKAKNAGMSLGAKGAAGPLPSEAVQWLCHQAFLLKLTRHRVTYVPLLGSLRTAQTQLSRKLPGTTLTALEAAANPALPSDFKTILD

Take `O=[N+]([O-])c1ccc(CSc2nnc(-c3ccc4c(c3)OCCO4)o2)cc1`: the IC50 – broadly, the concentration that inhibits the measured activity by half – in assay [1] turned out to be 2.71 µM; with BGC-823, 23 µM; with HeLa, 27.5 µM; with HepG2, 35.4 µM; in assay [2], 14.6 µM.
For the compound `O=c1[nH]cc(F)c(=O)[nH]1` [FLUOROURACIL], the IC50 in the assay on BGC-823 is 100 µM; in the assay with HeLa, 110 µM; in assay [2] it was 95.2 µM.
On to `Cc1cccc(CSc2nnc(-c3ccc4c(c3)OCCO4)o2)c1`, for which the IC50 in assay [1] turned out to be 3.26 µM; with BGC-823, 31.2 µM; in the assay with HeLa, 32.8 µM; in the assay on HepG2, 33.4 µM; in assay [2] it was 27.2 µM.
Take `Clc1ccc(CSc2nnc(-c3ccc4c(c3)OCCO4)o2)cc1`: the IC50 in assay [1] amounted to 2.91 µM; with BGC-823, 22.6 µM; in the assay with HeLa, 28.5 µM; with HepG2, 28.8 µM; in assay [2], 28.4 µM.
Take `Fc1ccccc1CSc1nnc(-c2ccc3c(c2)OCCO3)o1`: the 50% inhibitory concentration (IC50) in assay [1] was determined as 2.93 µM; in the assay on BGC-823 it was 28.9 µM; in the assay with HeLa, 41.6 µM; in the assay with HepG2, 24 µM; in assay [2] it was 21.9 µM.
`Clc1ccccc1CSc1nnc(-c2ccc3c(c2)OCCO3)o1`: the IC50 in assay [1] is 5.89 µM; in the assay on BGC-823, 22.5 µM; in the assay with HeLa, 36.8 µM; in the assay on HepG2, 22.6 µM; in assay [2], 29.5 µM.
For `Fc1cccc(F)c1CSc1nnc(-c2ccc3c(c2)OCCO3)o1`, in that order: 15.8 µM, 36.1 µM, 43.2 µM, 41.6 µM and 36.3 µM.
The like results for `O=[N+]([O-])c1cccc(CSc2nnc(-c3ccc4c(c3)OCCO4)o2)c1` were, in that order, 4.65 µM, 23.7 µM, 35.6 µM, 38.3 µM and 30.1 µM.
For `Brc1ccccc1CSc1nnc(-c2ccc3c(c2)OCCO3)o1`, the IC50 in assay [1] is 2.02 µM; in the assay on BGC-823, 21.2 µM; in the assay with HeLa, 22.4 µM; in the assay with HepG2, 19.9 µM; in assay [2], 14.1 µM.
Take `O=[N+]([O-])c1ccccc1CSc1nnc(-c2ccc3c(c2)OCCO3)o1`: the IC50 in assay [1] amounted to 12.1 µM; with BGC-823, 23.3 µM; in the assay with HeLa, 32.7 µM; in the assay on HepG2, 38.1 µM; in assay [2] it was 20.8 µM.
For the compound `Clc1cccc(CSc2nnc(-c3ccc4c(c3)OCCO4)o2)c1`, the IC50 in assay [1] turned out to be 2.34 µM; in the assay on BGC-823, 26.9 µM; in the assay on HeLa, 31.8 µM; in the assay with HepG2, 33.4 µM; in assay [2] it was 25.2 µM.
`Fc1ccc(CSc2nnc(-c3ccc4c(c3)OCCO4)o2)c(F)c1`: the IC50 stood at 2.44 µM in assay [1]; 30.3 µM with BGC-823; 41.7 µM in the assay with HeLa; 38.7 µM in the assay on HepG2; 29.6 µM in assay [2].
In the case of `Ic1ccc(CSc2nnc(-c3ccc4c(c3)OCCO4)o2)cc1`, the IC50 was found to be 3.66 µM in assay [1]; 22.7 µM in the assay with BGC-823; 31.1 µM in the assay on HeLa; 31.2 µM in the assay on HepG2; 29.2 µM in assay [2].
As for `Cc1ccccc1CSc1nnc(-c2ccc3c(c2)OCCO3)o1`, the IC50 in assay [1] came out at 1.27 µM; with BGC-823, 22.6 µM; in the assay on HeLa, 19 µM; in the assay with HepG2, 22 µM; in assay [2], 23.9 µM.
As to `c1ccc(CSc2nnc(-c3ccc4c(c3)OCCO4)o2)cc1`, the IC50 in assay [1] worked out at 8.21 µM; in the assay on BGC-823, 33.6 µM; with HeLa it was 40.3 µM; with HepG2, 32.1 µM; in assay [2], 31.5 µM.
Regarding `Brc1ccc(CSc2nnc(-c3ccc4c(c3)OCCO4)o2)cc1`, the IC50 was 1.66 µM in assay [1]; 22.2 µM in the assay on BGC-823; 23.6 µM in the assay with HeLa; 8.54 µM with HepG2; 24.5 µM in assay [2].
Regarding `Brc1cccc(CSc2nnc(-c3ccc4c(c3)OCCO4)o2)c1`, the IC50 in assay [1] came out at 2.45 µM; in the assay on BGC-823, 20.6 µM; with HeLa it was 25.9 µM; with HepG2 it was 24.9 µM; in assay [2], 20.1 µM.
For the compound `Fc1ccc(CSc2nnc(-c3ccc4c(c3)OCCO4)o2)cc1`, the IC50 in assay [1] amounted to 3.67 µM; in the assay with BGC-823 it was 28.7 µM; in the assay with HeLa it was 41.2 µM; with HepG2 it was 38 µM; in assay [2], 21.6 µM.
The like results for `Ic1ccccc1CSc1nnc(-c2ccc3c(c2)OCCO3)o1` were, in that order, 1.83 µM, 18.9 µM, 20 µM, 7.21 µM and 12.2 µM.
Consider `Cc1ccc(CSc2nnc(-c3ccc4c(c3)OCCO4)o2)cc1`, for which the IC50 is 5.04 µM in assay [1]; 31.6 µM with BGC-823; 45.4 µM in the assay with HeLa; 41.9 µM in the assay on HepG2; 32.5 µM in assay [2].
